# Measurements of several laboratories.
SMILES,test system,setting,quantity,value
Cn1cc(-c2ccc(S(=O)(=O)[C@@H]3C[C@@H](C(=O)NC4(C#N)CC4)N(C(=O)C4(C(F)(F)F)CC4)C3)c(C(F)(F)F)c2)cn1,"human, plasma","oral, 30 mg, single dose, fasted, healthy volunteers",Tmax,4.51 h
C=CC(=O)N(C)CCOc1c(N)ncnc1-c1cc(F)cc(NC(=O)c2ccc(C3CC3)cc2F)c1C,"human, blood","oral, 100 mg, single dose, healthy volunteers",Tmax,1.03 h
CC(C)n1cc(C#N)c2cc(-n3cc(C(=O)O)cn3)ccc21,"human, plasma","oral, 10 mg, single dose, fasted, healthy volunteers",Tmax,2.8 h
CCc1nc2c(C)cc(N3CCN(CC(=O)N4CC(O)C4)CC3)cn2c1N(C)c1nc(-c2ccc(F)cc2)c(C#N)s1,"human, plasma","oral, 60 mg, fed, healthy volunteers",Tmax,0.5 h
CCc1cc(C(=O)NC)c2nccc(N3CCc4c(cc(Cn5ccnc5)cc4-c4cn(C)nc4C(F)(F)F)C3=O)c2c1,"male Sprague-Dawley rat, plasma","intravenous, 3 mg/kg",MRT(0-inf),24 min
C[C@@H](Nc1cc(F)cc(F)c1)c1cc(C(=O)N(C)C)cc2c(=O)cc(N3CCOCC3)oc12,"human, plasma","oral, 60 mg, patients",Tmax,4.08 h
Fc1ccc(Nc2n[nH]c3cccnc23)cc1Cl,"rat, brain homogenate",,fraction unbound,0.0045
O=C(Nc1cc(F)c(F)c(F)c1)c1ccc(F)c(S(=O)(=O)NCc2cccc(B(O)O)c2)c1,"male Sprague-Dawley rat, plasma","intravenous, 2 mg/kg",MRT(0-inf),49.8 min
CNC(=O)Nc1cc(Oc2cncc(C)c2)c([C@H]2C[C@@H](O)C2)cn1,"rat, plasma",,fraction unbound,0.32
CCOC(=O)[C@@]12C[C@@H]1[C@@H](n1ccc3c(NC)nc(C#Cc4ccc(Cl)s4)nc31)[C@H](O)[C@@H]2O,"male Sprague-Dawley rat, plasma","oral, 10 mg/kg",MRT,2.75 h
COc1ccc([C@@H]2CN(C(=O)[C@@H](O)CO)C[C@@]2(C)[C@@H](C)O)cc1OC1CN(c2ccc(C)cn2)C1,"human, plasma","oral, 10 mg, single dose, healthy volunteers",Tmax,2 h
